Data on one molecule can be found in ChEMBL document CHEMBL3994579, “Synthesis and antibacterial activity of novel 3-O-descladinosylazithromycin derivatives” (2017).

SMILES strings stand for the structures. ≈ marks a conversion by molar mass, not a printed value.

Assay type in all cases: functional
Experiment [1] concerns Streptococcus pneumoniae. Nature of the experiment: Antibacterial activity against erythromycin-resistant Streptococcus pneumoniae A22072 expressing mefA gene by broth microdilution method. The essentials: (§1)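 Broth microdilution per NCCL recommendation, read as minimal inhibitory concentration, run alongside azithromycin and clarithromycin references. Strains: S. pneumoniae B1 (erythromycin-resistant, ermB), A22072 (erythromycin-resistant, mefA), AB11 (erythromycin-resistant, erm and mef); S. aureus ATCC29213 ([…]); S. epidermidis clinical isolate (penicillin-resistant, not characterized).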

Experiment [2] relates to Streptococcus pneumoniae. Nature of the experiment: Potency index, ratio of clarithromycin MIC to test compound MIC for erythromycin-resistant Streptococcus pneumoniae B1 expressing ermB gene.
Experiment [3] relates to Staphylococcus aureus. The experiment in a line: Antibacterial activity against erythromycin-susceptible Staphylococcus aureus ATCC 25923 by broth microdilution method. The essentials: (§2)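 MICs were determined in vitro by broth microdilution following the NCCL-recommended method. Azithromycin and clarithromycin were run alongside as reference antibiotics on the same strain panel.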
A general note: In broth dilution the organism is exposed to a series of concentrations in liquid medium.

Experiment [4] relates to Streptococcus pneumoniae. Nature of the experiment: Antibacterial activity against erythromycin-resistant Streptococcus pneumoniae AB11 expressing ermB/mefA genes by broth microdilution method. Put shortly: as §1
The subject of experiment [5] is Streptococcus pneumoniae. The experiment in a line: Potency index, ratio of clarithromycin MIC to test compound MIC for erythromycin-resistant Streptococcus pneumoniae A22072 expressing mefA gene.
Experiment [6] has as its system Streptococcus pyogenes. The experiment in a line: Antibacterial activity against erythromycin-resistant Streptococcus pyogenes R1 clinical isolate by broth microdilution method.
Experiment [7] concerns Streptococcus pneumoniae. Nature of the experiment: Potency index, ratio of azithromycin MIC to test compound MIC for erythromycin-resistant Streptococcus pneumoniae A22072 expressing mefA gene.
Experiment [8] relates to Staphylococcus aureus. Nature of the experiment: Antibacterial activity against […] Staphylococcus aureus ATCC 29213 by broth microdilution method. The essentials:
as §1

The test system of experiment [9] is Staphylococcus epidermidis. The experiment in a line: Potency index, ratio of azithromycin MIC to test compound MIC for penicillin-resistant Staphylococcus epidermidis clinical isolate.
The subject of experiment [10] is Staphylococcus epidermidis. The experiment in a line: Antibacterial activity against penicillin-resistant Staphylococcus epidermidis clinical isolate by broth microdilution method. Put shortly: as §1
Experiment [11] relates to Bacillus subtilis. Nature of the experiment: Antibacterial activity against erythromycin/penicillin-susceptible Bacillus subtilis ATCC 9372 by broth microdilution method. The essentials:
as §2

The test system of experiment [12] is Streptococcus pneumoniae. Nature of the experiment: Potency index, ratio of azithromycin MIC to test compound MIC for erythromycin-resistant Streptococcus pneumoniae B1 expressing ermB gene.
Experiment [13] relates to Bacillus subtilis. Nature of the experiment: Potency index, ratio of azithromycin MIC to test compound MIC for erythromycin/penicillin-susceptible Bacillus subtilis ATCC 9372.
The test system of experiment [14] is Pseudomonas aeruginosa. The experiment in a line: Antibacterial activity against penicillin-susceptible Pseudomonas aeruginosa ATCC 27853 by broth microdilution method. Put shortly:
as §2

The subject of experiment [15] is Streptococcus pneumoniae. The experiment in a line: Potency index, ratio of clarithromycin MIC to test compound MIC for erythromycin-resistant Streptococcus pneumoniae AB11 expressing ermB/mefA genes.
Experiment [16] relates to Streptococcus pyogenes. Nature of the experiment: Antibacterial activity against erythromycin-susceptible Streptococcus pyogenes clinical isolate by broth microdilution method. Put shortly: as §2
For experiment [17], the system named is Escherichia coli. Nature of the experiment: Antibacterial activity against penicillin-susceptible Escherichia coli ATCC 25922 by broth microdilution method. Put shortly:
as §2

Experiment [18] has as its system Streptococcus pneumoniae. The experiment in a line: Potency index, ratio of azithromycin MIC to test compound MIC for erythromycin-resistant Streptococcus pneumoniae AB11 expressing ermB/mefA genes.
Experiment [19] deals with Streptococcus pneumoniae. The experiment in a line: Antibacterial activity against erythromycin-resistant Streptococcus pneumoniae B1 expressing ermB gene by broth microdilution method. The essentials:
as §1

`CCCCCCNC(=O)O[C@@H]1[C@@H](C)N(C)C[C@H](C)C[C@@](C)(O)[C@H](O[C@@H]2O[C@H](C)C[C@H](N(C)C)[C@H]2O)[C@@H](C)[C@H](OC(=O)Nc2ccc(OC)cc2)[C@@H](C)C(=O)O[C@H](CC)[C@@]1(C)O`: the MIC – broadly, the smallest concentration in the dilution series that meets the test's criterion for growth inhibition – in experiment [1] turned out to be 8 µg/mL (≈ 9.23 µM); in experiment [3], 8 µg/mL (≈ 9.23 µM); in [4], 1 µg/mL (≈ 1.15 µM); in experiment [6], 32 µg/mL (≈ 36.9 µM); in [8], 128 µg/mL (≈ 148 µM); in experiment [10] it was 0.125 µg/mL (≈ 0.144 µM). For the same molecule, the MIC stood at 0.5 µg/mL (≈ 0.577 µM) in experiment [11]; 128 µg/mL (≈ 148 µM) in experiment [14]; 1 µg/mL (≈ 1.15 µM) in [16]; 128 µg/mL (≈ 148 µM) in experiment [17]; 1 µg/mL (≈ 1.15 µM) in experiment [19]. The Ratio is reported as 256 in experiment [2]; 8 - 256 in experiment [5]; 8 - 256 in [7]; 2 in experiment [9]; 256 in experiment [12]; 2 in experiment [13]. The Ratio in experiment [15] was 128; in experiment [18], 256.
